mIAP block – inhibitors of mouse IAP, primary screen, biochemical, luminescence, uHTS. purified mouse IAP, CDP-Star luminescence, 30 min. inhibition, % at 10 µM. actives 0.2% (n = 330,000). AID 2806, 2010;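 active = inhibition of at least 40% at 10 µM in the primary screen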;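 note: plate controls were DMSO with enzyme for no effect and no enzyme wells for full effect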
bIAP inh – bovine intestinal alkaline phosphatase inhibitors, primary screen, selectivity assay for TNAP inhibitor project, biochemical, bovine IAP, CDP-star luminescence; 190,000 tested, under 10 active; inhibition, % at 20 µM; purified bovine IAP, 30 min; alkaline phosphatase, intestinal [Bos taurus];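 active = over 50% inhibition of intestinal alkaline phosphatase at 20 µM in the single-dose screen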
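System: Purified bovine intestinal alkaline phosphatase (IAP) enzyme | Input: IAP diluted 1/65,000,000 in the well | Also added: CDP-star chemiluminescent phosphatase substrate, 30 µM final | Dosing: 20 µM single dose | Times: Enzyme reaction for 30 min at room temperature | Detection: Luminescence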
hIAP activ – human IAP activators, primary screen, biochemical, luminescence, uHTS. Intestinal-type alkaline phosphatase (Homo sapiens), P09923. purified human IAP, CDP-Star luminescence, 30 min; stronger effect = higher value; 1 = vehicle-only enzyme, 0 = enzyme-free background. activation factor at 10 µM. actives 0.16% (n = 330,000). AID 2524, 2010;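 active = activation factor of the enzyme at least 2-fold when tested at 20 µM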
Target sequence (P09923 whole entry, looked up): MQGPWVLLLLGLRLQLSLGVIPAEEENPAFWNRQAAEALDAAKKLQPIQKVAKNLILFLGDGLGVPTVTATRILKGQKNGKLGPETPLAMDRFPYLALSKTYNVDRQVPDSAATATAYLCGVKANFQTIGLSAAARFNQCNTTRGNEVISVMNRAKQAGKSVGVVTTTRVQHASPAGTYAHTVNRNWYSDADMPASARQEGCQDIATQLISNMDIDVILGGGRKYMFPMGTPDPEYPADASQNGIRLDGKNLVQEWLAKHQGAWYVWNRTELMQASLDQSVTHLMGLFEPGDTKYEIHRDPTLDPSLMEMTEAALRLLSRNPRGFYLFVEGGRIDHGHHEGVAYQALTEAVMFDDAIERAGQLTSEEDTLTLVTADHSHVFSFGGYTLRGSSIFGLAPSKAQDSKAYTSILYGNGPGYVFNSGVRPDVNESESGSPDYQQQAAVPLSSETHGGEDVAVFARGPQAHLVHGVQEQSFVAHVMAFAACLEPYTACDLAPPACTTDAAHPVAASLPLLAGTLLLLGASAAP
bIAP act – bovine intestinal alkaline phosphatase activators, primary screen, biochemical, bovine IAP, CDP-star luminescence; alkaline phosphatase, intestinal [Bos taurus]; purified bovine IAP, 30 min; stronger effect = higher value; fold of DMSO-control signal, blank-subtracted; activation factor at 20 µM; actives 0.17% (n = 200,000);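 active = activation factor of 2 or more at 20 µM, a signal rise over negative controls twice the positive control's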
mIAP activ – activators of mouse IAP, primary screen, biochemical, luminescence, uHTS | actives 0.24% (n = 330,000) | activation factor at 10 µM | muIAP, CDP-Star luminescence, 30 min; stronger effect = higher value; 1 = vehicle-only enzyme signal, 0 = enzyme-free wells | intestinal alkaline phosphatase [Mus musculus];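 active = activation factor of at least 2 at 20 µM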
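Assay system: mouse IAP enzyme / Compound: DMSO-dissolved test compounds / Timing: 30 min, room temperature / Measured by: luminescence from enzymatic CDP-Star hydrolysis / Control set: DMSO-only wells, enzyme-free buffer wells as negative control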
hIAP inh – human IAP inhibitors, primary screen, biochemical, luminescence, uHTS; Intestinal-type alkaline phosphatase (Homo sapiens), P09923; purified IAP, CDP-Star luminescence, 30 min; inhibition, % at 10 µM; actives 0.12% (n = 330,000); AID 2544, 2010;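 active = inhibition reaching a set limit with compound at 10 µM in the primary screen, cut at about 35% in these data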;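 note: plate controls were DMSO wells with enzyme for no effect and no-enzyme buffer wells for full effect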
hIAP act conf – human IAP activators, confirmation, biochemical, luminescence, single concentration, uHTS hits | shares compounds with hIAP activ | purified IAP, CDP-Star luminescence, 30 min; stronger effect = lower value | activation (%Activity, negative = activation), % at 8.3 µM | actives 10% (n = 880);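 active = at least twofold enzyme activation in any of six single-dose repeats, which the averaged readout prints as negative percent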
mIAP inh confirm – inhibitors of mouse IAP, confirmation, biochemical, luminescence, single concentration; shares compounds with mIAP block; purified mouse IAP, CDP-Star luminescence, 30 min; inhibition, % at 10 µM; actives 4.7% (n = 11,000); AID 434971, 2010;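 active = inhibition of at least 40% at 10 µM in either of the two replicates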;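 note: plate controls were DMSO wells with enzyme for no effect and buffer wells lacking enzyme for full effect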
An asterisk follows results filed as active; i = inactive; nt = no result shown. Sampled rows, rich in hits. Any-hit rate of the full collection: about 0.77%.

SMILES	mIAP block	bIAP inh	hIAP activ	bIAP act	mIAP activ	hIAP inh	hIAP act conf	mIAP inh confirm
CC(C)(C)NC(=O)c1ccc2c(c1)C1C3CCC(C3)C1C(c1ccccc1)N2 (stereo unspecified)	-9.1	4.1	0.897	1	1.09	10.3	nt	nt
O=C(CCCN1C(=O)/C(=C\c2cccs2)SC1=S)Nc1cccc(C(=O)O)c1	2.7	-0.5	0.922	1	0.973	7.8	nt	nt
C=CCn1cc(CN2CCC(C(=O)Nc3cccc(-c4cccc(Cl)c4)c3)CC2)c(C)n1	i	nt	7.93*	nt	6.48*	i	-37.0	-274.2
Cc1ccc(C)c(NC(=O)CCC(=O)NNC(=S)Nc2ccccc2)c1	20.9	-46.7	1.8	1.5	0.791	-80.5	nt	nt
FC(F)Sc1ccc(NC(=S)NC2CCC(NC(=S)Nc3ccc(SC(F)F)cc3)CC2)cc1 (stereo unspecified)	-145.1	36.0	1.06	0.6	2.45*	-6.5	nt	-135.1
O=C(Nc1cccc(-c2cccc(Cl)c2)c1)C1CCN(CC2CCOC2)CC1 (stereo unspecified)	-201.6	nt	4.11*	nt	3.02*	-310.7	-25.8	-131.6
CS(=O)(=O)c1ccc2c(c1)sc1nc(=O)c(/C=C3/C=CC(=O)C(O)=C3)c(N)n12	74.9*	nt	0.415	nt	0.251	58.5*	-2.9	85.3*
N#C/C(=C\c1coc2ccc(O)cc2c1=O)C(=O)Nc1nc2ccccc2s1	60.4*	nt	0.983	nt	0.396	1.7	nt	63.6*
O=C(COC(=O)Cc1c(F)cccc1Cl)NC1CCS(=O)(=O)C1 (stereo unspecified)	-8.8	nt	1.13	nt	1.09	-13.3	nt	nt
Cc1ccc(S(=O)(=O)N2CCC(C(=O)Nc3ccc(S(=O)(=O)N4CCCC4)cc3)CC2)cc1	-67.1	nt	1.05	nt	1.67	-5.0	nt	nt
O=C(Nc1ncccn1)C1CCCCC1	-17.7	4.4	1.13	1	1.18	-12.8	nt	nt
Brc1ccc2[nH]c3c(NCc4ccccn4)ncnc3c2c1	-22.0	nt	1.23	nt	1.22	-22.7	nt	nt
O=C(Nc1ccncc1)Nc1cccc(Cl)c1Cl	-73.3	nt	1.25	nt	1.73	-25.3	nt	nt
CN(C)c1ccc2nc3c(=O)[nH]c(=O)nc-3n(CC(O)C(O)C(O)CO)c2c1 (stereo unspecified)	41.0*	nt	0.483	nt	0.59	51.7*	-87.3*	46.2*
O=C(Nc1ccc(Cl)cc1)Nc1cc(S(=O)(=O)N2CCOCC2)ccc1N1CCCC1	-191.3	-16.9	1.01	1.2	2.91*	-0.6	nt	-115.5
Cc1c(CN2CCC(C(=O)Nc3cccc(-c4cccc(Cl)c4)c3)CC2)cnn1C	-401.9	nt	6.44*	nt	5.02*	i	-17.9	-311.8
COc1ccc(CNC(=O)[C@@H](NC(=O)C2CCN(C(=O)[C@@H](N)CC(C)C)CC2)C(C)C)cc1	-5.5	nt	0.829	nt	1.05	17.1	nt	nt
CCC1CCC(C(=O)NNC(=O)c2cc(-c3ccco3)[nH]n2)CC1 (stereo unspecified)	54.8*	-24.8	2.05*	1.2	0.452	-104.8	-0.2	59.7*
COc1ccccc1/C=C/CN1CCC(n2nccc2NC(=O)CCc2ccccc2)CC1	-149.1	nt	3.32*	nt	2.49*	-232.0	12.8	-120.6
Cc1ccc(NS(=O)(=O)c2ccc(NC(=O)c3cccs3)cc2)c(C)c1	11.4	-3.1	0.954	1	0.886	4.6	nt	nt
COc1ccccc1CN1CCC(n2nccc2NC(=O)CCCc2ccccc2)CC1	-104.4	nt	3.31*	nt	2.04*	-230.9	-112.4*	-108.1

Screening data: PubChem, Sanford-Burnham Center for Chemical Genomics
